Screens deposited in PubChem by several laboratories.
NR2E3 ag-1 = inhibitors of NR2E3-RetCOR corepressor binding, primary screen, NR2E3 agonist project, biochemical, TR-FRET, GST-NR2E3, biotin-RetCOR; 1536-well; AID 2300, 2010; inhibition of corepressor binding, % at 4.78 µM; 320,000 compounds, 0.12% hits;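 active means percent inhibition above the cutoff of mean plus 3 SD of all tested compounds, set per screening campaign, cut at about 20% in these data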;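 further: 0% = DMSO wells and 100% = biotin wells as full block of FRET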
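Test system – NR2E3–RetCOR corepressor complex · Quantity – NR2E3 fusion 1.35 nM · Buffer or medium – Tris pH 7.5 · Incubation – Compound–protein incubation for 5 h at 4 °C · Technique – TR-FRET, Eu(K)-anti-GST donor, streptavidin-D2 acceptor, ex 340, em 617/671 nm · Evaluation – percent inhibition of 671/617 nm emission ratio versus biotin and DMSO controls · Plate – 1536-well format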
697 NFkB inh = inhibitors of PMA/ionomycin-induced NF-kB reporter, 697 cells, primary screen, B-cell NF-kB inhibitor project, cell-based, luminescence, uHTS. inhibition, % at 4 µM. 330,000 compounds, 0.33% hits. 697 B-cell NF-kB luciferase reporter, 16 h; in the data active means inhibition above about 35%
GalR3 antag = GalR3 antagonists in HEK293 cells, primary screen, cell-based, fluorescence readout; inhibition, % at 3 µM; 360,000 compounds, 0.44% hits; Galanin receptor type 3 (Homo sapiens), O60755; AID 651719, 2012; HEK293 GalR3-CNG cAMP membrane potential fluorescence; galR3 body fused to GalR1 C-terminus;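 active means inhibition above the screen-wide average plus 3 SD, cut at about 13% in these data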;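 further: forskolin and galanin both at EC90 stimulate the cells; cAMP rise reported by CNG channel membrane potential dye signal; 0% = forskolin plus galanin with DMSO and 100% = forskolin alone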
Target sequence (O60755 1-299 limits assumed): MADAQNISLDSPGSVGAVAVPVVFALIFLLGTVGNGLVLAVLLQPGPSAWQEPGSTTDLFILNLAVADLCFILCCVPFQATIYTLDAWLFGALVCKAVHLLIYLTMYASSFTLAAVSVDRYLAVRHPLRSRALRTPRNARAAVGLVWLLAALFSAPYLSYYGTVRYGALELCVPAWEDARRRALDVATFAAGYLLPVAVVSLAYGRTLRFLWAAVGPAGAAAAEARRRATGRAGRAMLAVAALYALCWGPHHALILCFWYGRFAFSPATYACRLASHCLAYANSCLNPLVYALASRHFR
Jurkat NFkB inh = inhibitors of induced NF-kB luciferase reporter, primary screen, TCR NF-kB activation inhibitor project, cell-based, luminescence, uHTS | Jurkat, PMA/ionomycin-induced NF-kB luciferase reporter | inhibition, % at 4 µM | 330,000 compounds, 0.53% hits | AID 435003, 2010; in the data active means inhibition above about 50%
JMJD2C inh = inhibitors of GASC-1 histone demethylase, primary screen, biochemical, fluorescence, DELFIA europium | Lysine-specific demethylase 4C (Homo sapiens), Q9H3R0 | GST-JMJD2C(1-420) H3K9me3 demethylation | inhibition, % at 2.35 µM | 330,000 compounds, 0.069% hits | AID 2099, 2009;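 active means more than half of a compound's replicate wells show inhibition beyond 50%, single wells judged on their own value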;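 further: signal counts dimethyl H3K9 product captured on neutravidin plate; 0% = median of DMSO wells and 100% = 0.3 times that DMSO median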
NR2E3 ag-2 = NR2E3 agonists in two-hybrid cells, primary screen, cell-based, luminescence, CHO-S, Gal4-NCOR/VP16-NR2E3 | Photoreceptor-specific nuclear receptor (Homo sapiens), Q9Y5X4 | 360,000 compounds, 0.35% hits | inhibition of corepressor binding, % at 3.98 µM | luciferase | AID 602229, 2012;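 active means inhibition above the mean of all tested compounds plus 3 SD, cut at about 70% in these data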;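 further: 0% = DMSO with NR2E3 transfected cells and 100% = cells lacking NR2E3 construct; higher means lower luciferase signal from less NR2E3 corepressor binding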
Jurkat NFkB conf = PMA/ionomycin-induced NF-kB reporter inhibitors, Jurkat retest, confirmation, T-cell NF-kB inhibitor project, cell-based, luminescence, single concentration. AID 435020, 2010. 2,700 compounds, 27% hits. inhibition, % at 4 µM. Jurkat NF-kB luciferase, 16 h. shares compounds with Jurkat NFkB inh;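 active means inhibition reaching about 45% at 4 µM in either replicate, limit read from the data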;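 further: plate controls were PMA/ionomycin stimulated DMSO wells for no effect and unstimulated DMSO wells for full effect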
Numbers without * were called inactive; i = inactive; . = not tested or not shown. An excerpt weighted towards active compounds, which were near 1.5% of everything screened.

SMILES	NR2E3 ag-1	697 NFkB inh	GalR3 antag	Jurkat NFkB inh	JMJD2C inh	NR2E3 ag-2	Jurkat NFkB conf
S=C1NCCc2ccc(Cl)cc2C1c1ccccc1Cl (stereo not drawn)	1	-21	-7	-17	-1	-11	.
O=C(Nc1ccccn1)c1ccc([N+](=O)[O-])cc1Cl	1	15	-1	12	-8	-21	.
CCCC(=O)NC(c1ccccc1Cl)c1ccc2cccnc2c1O (stereo not drawn)	1	-5	-11	63*	3	-3	81*
O=C(Nc1ccc(Br)cn1)c1cccc2c1-c1ccccc1C2=O	4	6	-1	61*	-33	-9	18
O=C(Nc1ccc(S(=O)(=O)N2CCOCC2)cc1)c1ccc(CN2CCc3ccccc3C2)cc1	-2	30	.	77*	-10	.	74*
CCOC(=O)[C@]12CCC=C1N(Cc1ccco1)C(=O)[C@H](CC(=O)NCC1CCCCC1)C2	.	.	-6	.	.	-14	.
Nc1ccc(Oc2ccc3nc(-c4ccccc4)c(-c4ccc([N+](=O)[O-])cc4)nc3c2)cc1	-4	-2	0	3	-7	-41	.
COc1ccc(NC(=O)c2cccs2)cc1C(=O)N1CCN(c2ccccc2)CC1	-1	-21	-2	52*	3	5	13
COc1ccc(NC(=O)C2Cc3c(-c4cccc(C(N)=O)c4)ccnc3O2)cc1OC (stereo not drawn)	.	.	-7	.	.	-3	.
Cc1c(C(=O)C(=O)N2CC=C(c3ccccc3)CC2)c2ccccc2n1C	-5	-52	-6	53*	-13	-12	20
Cc1cccc(OCC(=O)Nc2cc(C)ccc2O)c1	-2	29	-4	72*	5	-5	55*
CN1/C(=C/c2cccc[n+]2C)Sc2ccccc21	0	13	-5	71*	1	22	6
CN(C)c1ccc(C(=O)Nc2nc3c(s2)CCCC3)cc1	0	-186	5	-194	3	-98	-117
COc1ccccc1OCC(=O)Nc1ccc(S(=O)(=O)N2CCCC2)cc1	-1	12	-2	8	19	-14	.
O=C(Nc1nc2ccccc2[nH]1)c1cccc(Br)c1	-2	-207	-12	-152	8	-134	-115
Cc1ccc(C(=O)c2cc([N+](=O)[O-])ccc2N2CCOCC2)c(C)c1	0	22	-9	55*	-3	32	50*
COc1cc(CCC(=O)NCCc2ccc(F)cc2)cc(OC)c1OC	-1	-10	-1	10	-3	-1	.
COc1cccc(NC(=O)N2CCc3nc(NCc4cccc(Oc5ccccc5)c4)ncc3C2)c1	.	.	-6	.	.	37	.
Cc1ccc(/C=N/NC(=O)c2ccc3ccccc3c2)s1	4	-40	-2	52*	4	-64	34
COCCN(C(=O)COC(=O)CCC1CCCC1)c1c(N)n(Cc2ccccc2)c(=O)[nH]c1=O	-2	-1	2	-3	-3	-6	.
CCCC(=O)NC(c1ccc(N(C)C)cc1)c1ccc2cccnc2c1O (stereo not drawn)	3	-21	-9	55*	-17	23	74*
COc1ccc([C@@H]2CC=C(C(=O)O)[C@H](c3ccc(Br)cc3)N2S(=O)(=O)c2ccccc2C)cc1	.	16	-3	0	.	27	.
CCOc1ccc(C(=O)N/N=C/c2c(C)[nH]c(=O)[nH]c2=O)cc1	0	7	-6	2	3	.	.
Cc1cccc(C)c1NC(=O)NCc1ccco1	-2	13	-5	3	10	-8	.
